Screens from PubChem BioAssay.
Shown are actives, neighbours in structure and some others; about 4% of the full set was active somewhere.
OX1R antag-1 = antagonists of human orexin 1 receptor; O43613; CHO/OX1R cells, Fluo-8 calcium fluorescence, orexin A; inhibition, % at 5 µM; AID 434989; actives 0.43% (n = 330,000);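 active = inhibition above its plate's threshold, mean inhibition of all tested compounds on the plate plus 3 SD, cut at about 37% in these data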
Target sequence (O43613 whole entry, looked up): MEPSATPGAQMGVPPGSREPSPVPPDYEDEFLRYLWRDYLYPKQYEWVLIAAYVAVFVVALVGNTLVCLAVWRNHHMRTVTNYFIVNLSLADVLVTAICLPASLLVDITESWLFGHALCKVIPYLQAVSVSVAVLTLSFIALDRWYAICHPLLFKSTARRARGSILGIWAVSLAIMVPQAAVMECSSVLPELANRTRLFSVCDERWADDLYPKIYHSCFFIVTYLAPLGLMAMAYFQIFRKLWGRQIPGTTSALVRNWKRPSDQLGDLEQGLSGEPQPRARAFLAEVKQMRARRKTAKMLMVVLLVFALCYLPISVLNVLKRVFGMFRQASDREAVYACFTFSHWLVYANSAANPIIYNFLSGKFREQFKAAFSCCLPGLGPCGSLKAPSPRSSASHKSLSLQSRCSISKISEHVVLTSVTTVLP
TAAR1 agonist = agonists of human TAAR1 | Q96RJ0 | CHO RD-HGA16 TAAR1, Fluo-8 calcium fluorescence; vehicle wells 0%, saturating PEA agonist 100% | activation, % at 3 µM | actives 0.99% (n = 360,000);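 active = activation above the mean activation of all test compounds in the run plus 3 SD, cut at about 38% in these data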
Target sequence (Q96RJ0 whole entry, looked up): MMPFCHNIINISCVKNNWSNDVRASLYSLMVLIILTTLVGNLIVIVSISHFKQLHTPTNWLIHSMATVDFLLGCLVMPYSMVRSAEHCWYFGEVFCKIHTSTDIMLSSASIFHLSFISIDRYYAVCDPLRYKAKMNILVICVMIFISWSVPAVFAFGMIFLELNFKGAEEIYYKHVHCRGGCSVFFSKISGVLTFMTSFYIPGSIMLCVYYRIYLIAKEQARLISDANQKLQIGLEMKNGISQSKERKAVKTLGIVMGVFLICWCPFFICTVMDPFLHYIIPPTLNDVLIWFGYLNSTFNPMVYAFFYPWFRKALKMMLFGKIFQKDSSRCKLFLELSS
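test system = CHO RD-HGA16 cells carrying human TAAR1 plus Gα16 | schedule = 17-24 h seeding, 75 min 37 °C dye, 30 min RT | compound dosing = 3 µM single concentration | control set = DMSO and PEA EC100 | replicates = n 1 | signal = Fluo-8 fluorescence, 5 s baseline then 140 s kinetic read | measure = percent activation vs PEA EC100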
TAAR1 antag = human TAAR1 antagonism; Q96RJ0; CHO RD-HGA16 TAAR1, Fluo-8 calcium fluorescence, antagonist; inhibition, % at 3 µM; actives 1.5% (n = 360,000); AID 624466;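 active = inhibition above a per-plate cutoff, the mean inhibition of test compounds on that plate plus 3 SD, cut at about 49% in these data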
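Test system: CHO RD-HGA16 cells bearing hTAAR1 | Reagent: β-PEA, EC80 | Compound dosing: 3 µM, single point | Schedule: Dye loading 75 min at 37 °C, then 30 min room temperature | Signal: Calcium fluorescence with Fluo-8 | Evaluation: Percent inhibition of PEA-evoked calcium signal, max/basal emission ratio | Control set: DMSO-only wells and EC80 β-PEA-stimulated wells | Repeats: Singlicate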
OX1R antag-2 = blocks the human orexin 1 receptor; O43613; OX1R-expressing cells, FRET antagonist read-out; inhibition, % at 6.6 µM; actives 1.8% (n = 330,000); in the data active = inhibition mostly above about 38%, no sharp cut-off; inactive = mostly below about 40%
CHO parental Ca = counter-screen for OX1R antagonists: effect in parental CHO cells | parental CHO-K1, ATP-induced calcium, Fluo-8 fluorescence | inhibition, % at 5.6 µM | actives 0.63% (n = 330,000) | AID 463079;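 active = inhibition above that plate's mean sample inhibition plus 3 SD, cut at about 26% in these data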
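Material – parental CHO cells · Reagent – ATP stimulus · Compound – single nominal dose of 5.6 µM per compound · Detection – Fluo-8 fluorescence · Read-out basis – percent inhibition of calcium signal · Controls – ATP-challenged DMSO wells low, unchallenged DMSO wells high · Repeats – no replicates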
Of the large screens only hits and unclear results are named; the others gave an inactive call.

O=C(Nc1ccccc1Cl)C1CC(=O)N(Cc2ccco2)C1 (stereo not drawn)	none
COc1ccc(OC)c(NC(=O)c2ccc(Cl)cc2)c1	none
O=[N+]([O-])c1ccc(O)c2ncccc12	none
CNC(=O)C1CCN(S(=O)(=O)c2c(C)noc2/C=C/c2cccc(OC)c2)CC1	none
Cc1ccc(Cl)cc1N(CC(=O)NCc1ccccc1)S(C)(=O)=O	none
COc1cc(C(=O)NNC(=O)c2ccccc2OCc2c(C)noc2C)cc(OC)c1OC	none
COc1cccc(N=Nc2ccc(O)c3ncccc23)c1	OX1R antag-1 49, TAAR1 antag 70, CHO parental Ca 55
COc1c(C(=O)Nc2ccc(Cc3ccncc3)cc2)ccc2ccccc12	TAAR1 antag 54.8
C[n+]1ccn(CC(=O)c2cc(C(C)(C)C)c(O)c(C(C)(C)C)c2)c1	none
CCOC(=O)CC1CCCCN1C(=O)c1cc(COc2cccc3cnccc23)on1 (stereo not drawn)	OX1R antag-2 48, CHO parental Ca 53
Cc1cccc(NC(=O)c2nc[nH]c2C(=O)NCCCNC(=O)c2[nH]cnc2C(=O)Nc2cccc(C)c2)c1	none
CN(C)C=Nc1ccc2nc3c(cc2c1)[nH]c1ccccc13	OX1R antag-2 55.1
O=C(NCc1ccccc1)c1sc(=S)n2c1[nH]c(=O)c1ccccc12	TAAR1 agonist 44
CCc1cccc(C)c1NC(=O)c1cc(-c2ccncc2)nc2ccccc12	TAAR1 antag 49 (no result: OX1R antag-1, OX1R antag-2, CHO parental Ca)
CC(=O)N(C)c1ccc(OCC(O)Cn2c3ccc(Cl)cc3c3cc(Cl)ccc32)cc1 (stereo not drawn)	CHO parental Ca 67
COc1ccc(OC)c(-c2csc(NC(=O)CSc3ccc(Br)cc3)n2)c1	none
CCOC(=O)C1CCN(C(=O)Cn2cnc3sc(C)c(S(=O)(=O)N4CCCCC4)c3c2=O)CC1	none
Cc1cc(Cl)ccc1NC(=S)NCc1ccc(F)cc1	CHO parental Ca 42
O=C(COC(=O)c1ccc2c(c1Cl)C(=O)c1ccccc1C2=O)NC1CC1	OX1R antag-2 61
O=C(NN1C(=O)c2cc(Br)ccc2NC1c1cc(Br)cc(Br)c1O)c1ccncc1 (stereo not drawn)	none
CC(=O)N1c2ccc(S(=O)(=O)N3CCC(C(=O)N4CCC(C)CC4)CC3)cc2CC1C (stereo not drawn)	none
O=C1NC(c2cccc(C(F)(F)F)c2)c2c(-c3ccccc3)n[nH]c21 (stereo not drawn)	none (no result: OX1R antag-1, OX1R antag-2, CHO parental Ca)
O=C(Nc1ccc2c(c1)N(S(=O)(=O)c1cccs1)CCC2)c1c(F)cccc1Cl	OX1R antag-2 54.8
COc1ccc2c(c1)oc1c(SCc3nc4ccccc4[nH]3)nc(C)nc12	OX1R antag-2 48
O=C1c2cccc3c(Cl)ccc(c23)C(=O)N1O	OX1R antag-1 53.2, OX1R antag-2 52.3
CCc1c(C)nc(SCC(=O)NNC(=O)c2ccco2)[nH]c1=O	none
CC1(C)CC(=O)C=C(C2CC2)C1=O	none (no result: OX1R antag-1, OX1R antag-2, CHO parental Ca)
C=CCNc1nc(-c2sc(NC(=O)C(C)(C)C)nc2C)c(-n2cc(-c3ccccc3)nn2)s1	TAAR1 antag 61.1 (no result: OX1R antag-1, OX1R antag-2, CHO parental Ca)
COc1ccc(/C=C/C(=O)c2ccccc2)c(OC)c1	none
O=C(NCCc1ccccc1)C1CCN(c2ncccn2)CC1	none
COCCn1c(C)cc(C(=O)CN2C(=O)NC3(CCCCCCC3)C2=O)c1C	OX1R antag-2 63
CCc1cccc(NC(=O)C2CCN(c3ncnc4sc(C)c(C)c34)CC2)c1	TAAR1 antag 53
C[C@H](NC(=O)c1nc[nH]c1C(=O)NCCCCCNC(=O)OC(C)(C)C)C(=O)OCc1ccccc1	TAAR1 antag 76
CC1(C)Cc2cccc(OCC(=O)N3CCN(c4ccccc4F)CC3)c2O1	none
O=C(N/N=C/c1cccnc1)c1ccc(NC(=O)C(c2ccccc2)c2ccccc2)cc1	TAAR1 antag 57.1
COCCNC(=O)/C(C#N)=C1\N=C(NC(=O)c2cccs2)c2ccccc21	OX1R antag-2 42
O=C1c2ccc(-c3ccc4c(c3)C(=O)N(CCCO)C4=O)cc2C(=O)N1CCCO	OX1R antag-2 59
COc1ccc(NC(=O)CCC(=O)N/N=C/c2cccnc2)cc1	none
O=C(c1ncn(Cc2ccccc2)c1C(=O)N1CCc2ccccc2C1)N1CCc2ccccc2C1	TAAR1 agonist 41
CN1C[C@@H]2[C@@H]3C(=O)N(Cc4ccccc4)C(=O)[C@@H]3[C@](Cc3ccccc3)(C1=O)N2C(=O)c1ccc(C(C)(C)C)cc1	TAAR1 agonist 42 (no result: OX1R antag-1, OX1R antag-2, CHO parental Ca)
CSc1c(N(C)C)c(=O)c1=S	none (no result: OX1R antag-1, OX1R antag-2, CHO parental Ca)
CN1CCN(C2=Cc3ccccc3Sc3cc(F)c(F)cc32)CC1	none
Cc1ccc(S(=O)(=O)N(Cc2c(F)cccc2Cl)C(=O)N2CCN(C)CC2)cc1	none
CCOC(=O)c1ccc(NC2=CC(=O)C(=O)c3ccccc32)cc1	none
O=C(Nc1cccs1)Nc1ccc(F)cc1F	TAAR1 agonist 39.3
O=C(NCCN1CCC(n2c(=O)[nH]c3ccccc32)CC1)c1cccs1	none (no result: OX1R antag-1, OX1R antag-2, CHO parental Ca)
O=C(CCn1c(=S)[nH]c2cc3c(cc2c1=O)OCO3)NCc1ccccc1Cl	none
COc1ccc([C@H]2CC(=O)C=C(c3ccccc3-c3ccccc3)C2)cc1	none
Cc1nc(S/C(=C/c2ccc(-c3cc(Cl)ccc3C)o2)C(=O)O)n[nH]1	none
O=C(N/N=C/c1cccc(OC(=O)c2cccc(Br)c2)c1)c1cccnc1	TAAR1 antag 57.5 (no result: OX1R antag-1, OX1R antag-2, CHO parental Ca)
C=CC[C@@H](CC(=O)N(CCO)Cc1ccccc1)C(=O)N[C@@H](COC(=O)[C@@H](CC=C)CC(=O)OC(C)(C)C)Cc1c[nH]c2ccccc12	TAAR1 antag 55
CCCCN1CNC(=S)N(CCc2ccccc2)C1	none
NC(=O)CCc1c[nH]c2ccccc12	none
COc1ccc(NC(=O)C(C)Oc2ccc(/C(C)=N\O)cc2)cc1 (stereo not drawn)	TAAR1 agonist 54.8
Cc1ccc(C(C(=O)NCc2ccccc2)N(Cc2cccs2)C(=O)c2ccc3c(c2)OCCO3)cc1 (stereo not drawn)	TAAR1 antag 64, OX1R antag-2 58
CSCCC(NC(=O)c1ccco1)C(=O)N(C)CC(=O)Nc1ccccc1Br (stereo not drawn)	none (no result: OX1R antag-1, OX1R antag-2, CHO parental Ca)
COC(=O)C1=C(C)N(Cc2ccccc2C(F)(F)F)C(=NCc2ccccc2)NC1c1ccc(F)cc1 (stereo not drawn)	none (no result: OX1R antag-1, OX1R antag-2, CHO parental Ca)
O=C(CSc1cn(CCNC(=O)c2cccs2)c2ccccc12)NCc1ccccc1	OX1R antag-2 41.2
c1ccc2[nH]c3cc4ncnc4cc3nc2c1	OX1R antag-2 70
CC(Oc1ccc(Br)cc1)C(=O)Nc1nc(-c2ccccn2)cs1 (stereo not drawn)	CHO parental Ca 35
